Reference: ChEMBL document CHEMBL1157169, “A class of novel nitronyl nitroxide labeling basic and acidic amino acids: synthesis, application for preparing ESR optionally labeling peptides, and bioactivity investigations” (Bioorg Med Chem, 2008)
Each block holds one compound with its values, some of them ahead of it.

Legend:
Oryctolagus cuniculus [1] = species on record: Oryctolagus cuniculus; test: Thrombolytic activity against rabbit fibrinogen assessed as fibrinogen lysis area at 2.2 uM
Procedure, shortened: (§1)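 Equal volumes of 0.3% rabbit fibrinogen and 0.95% agarose in 50 mM sodium barbiturate buffer (pH 7.8), coagulated with thrombin (100 IU/mL). After 30 min at 4 °C, 5 mm wells were punched and 30 µl of sample in NS added per well. Plates incubated and lysis area measured in mm². ANOVA.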

Plasma [2] = test: Thrombolytic activity in rabbit plasma assessed as euglobulin clot lysis time at 4.5 uM; assay type: functional, Oryctolagus cuniculus
Procedure, shortened: (§2)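 Rabbit plasma diluted 1:20 in water and precipitated at pH 5.7 with 0.25% acetic acid for 30 min at 4 °C. Centrifuged at 2000g for 15 min. […] Sample added and time to clot lysis recorded.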

Oryctolagus cuniculus [3] = species on record: Oryctolagus cuniculus; test: Thrombolytic activity against rabbit fibrinogen assessed as fibrinogen lysis area at 1.1 uM; procedure, shortened: as §1
Plasma [4] = test: Thrombolytic activity in rabbit plasma assessed as euglobulin clot lysis time at 1.1 uM; assay type: functional, Oryctolagus cuniculus; procedure, shortened: as §2
PC-12 [5] = test: Radical scavenging activity in rat PC12 cells assessed as inhibition of hydroxyl radical-induced cell damage by MTT assay; assay type: functional, cell-based
Procedure, shortened: (§3)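 PC12 cells grown in DMEM with 10% heat-inactivated horse serum, 5% FBS and 1.0 mM pyruvate at 37 °C, 5% CO2. Seeded at 20,000 cells/well on poly-L-lysine and attached 24 h. Pretreated 1 h with 12.5–200 µM compound. Damage induced by SNP 2 mM for 2 h (NO), H2O2 1 mM for 1 h, or H2O2 1 mM/Fe(II) 30 µM for 1 h (·OH). Media replaced, cells incubated 14 h, survival measured by MTT.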

Aorta [6] = test: Nitric oxide radical scavenging activity in rat aortic strip assessed as inhibition of acetylcholine-induced vasorelaxation at 1 uM; assay type: functional, tissue-based
Rattus norvegicus [7] = test: Thrombolytic activity in Wistar rat assessed as reduction in thrombus weight at 5 umol/kg; assay type: functional
Procedure, shortened: (§4)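 Male Wistar rats (200–300 g) anesthetized with pentobarbital sodium (80.0 mg/kg, ip). A steel helix was left 15 min in 1.0 ml carotid artery blood, and the helix with thrombus was weighed. It was placed in a polyethylene tube filled with heparin sodium (50 IU/ml NS) inserted into the left jugular vein. Heparin was injected, then compound dissolved in NS. Read-out is reduction in thrombus weight.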

Plasma [8] = test: Thrombolytic activity in rabbit plasma assessed as euglobulin clot lysis time at 2.2 uM; assay type: functional, Oryctolagus cuniculus; procedure, shortened: as §2
Rattus norvegicus [9] = test: Thrombolytic activity in Wistar rat assessed as reduction in thrombus weight at 2.5 umol/kg; assay type: functional; procedure, shortened: as §4
Aorta [10] = test: Nitric oxide radical scavenging activity in rat aortic strip assessed as inhibition of acetylcholine-induced vasorelaxation at 100 uM; assay type: functional, tissue-based
Aorta [11] = test: Nitric oxide radical scavenging activity in rat aortic strip assessed as inhibition of acetylcholine-induced vasorelaxation at 10 uM; assay type: functional, tissue-based
PC-12 [12] = test: Radical scavenging activity in rat PC12 cells assessed as inhibition of hydrogen peroxide radical-induced cell damage by MTT assay; assay type: functional, cell-based; procedure, shortened: as §3
Rattus norvegicus [13] = test: Thrombolytic activity in Wistar rat assessed as reduction in thrombus weight at 10 umol/kg; assay type: functional; procedure, shortened: as §4
PC-12 [14] = test: Radical scavenging activity in rat PC12 cells assessed as inhibition of nitric oxide radical-induced cell damage by MTT assay; assay type: functional, cell-based; procedure, shortened: as §3
Oryctolagus cuniculus [15] = species on record: Oryctolagus cuniculus; test: Thrombolytic activity against rabbit fibrinogen assessed as fibrinogen lysis area at 4.5 uM; procedure, shortened: as §1
Blood [16] = test: Inhibition of 0.1 uM platelet activating factor-induced platelet aggregation in rabbit blood; assay type: functional, Oryctolagus cuniculus
Procedure, shortened: (§5)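 Platelet-rich plasma made by centrifuging normal rabbit blood anticoagulated with sodium citrate (3.8% final). Platelets adjusted to 2×10^5/µl with autologous plasma. Aggregation induced by PAF or ADP (final 10^-5–10^-7 M) and read by turbidimetry in an aggregometer. Maximal aggregation rate (Am%) taken as peak height of the curve.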

Blood [17] = test: Inhibition of 1 uM platelet activating factor-induced platelet aggregation in rabbit blood; assay type: functional, Oryctolagus cuniculus; procedure, shortened: as §5
Rattus norvegicus [18] = test: Antithrombotic activity in Wistar rat assessed as dry thrombus weight at 5 umol/kg
Blood [19] = test: Inhibition of 0.1 uM adenosine diphosphate-induced platelet aggregation in rabbit blood; assay type: functional, Oryctolagus cuniculus; procedure, shortened: as §5
[20] = Aqueous stability assessed as decomposition time at pH 7.4; assay type: physicochemical; settings: buffer
Procedure, shortened: (§6)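 Each sample dissolved in aqueous solution at pH 2.0, 7.4 or 11.5 (final 10^-2 mM) and held at room temperature for up to 200 h. Decomposition followed by TLC (CHCl3/CH3OH, 20:1). Value is the time at which decomposition appeared.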

[21] = Aqueous stability assessed as decomposition time at pH 11.5; assay type: physicochemical; settings: buffer; procedure, shortened: as §6
[22] = Aqueous stability assessed as decomposition time at pH 2.0; assay type: physicochemical; settings: buffer; procedure, shortened: as §6
Blood [23] = test: Inhibition of 10 uM platelet activating factor-induced platelet aggregation in rabbit blood; assay type: functional, Oryctolagus cuniculus; procedure, shortened: as §5
Rattus norvegicus [24] = test: Antithrombotic activity in Wistar rat assessed as wet thrombus weight at 5 umol/kg; assay type: functional
Procedure, shortened: (§7)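 Male Wistar rats (250–300 g) anesthetized with pentobarbital sodium (80.0 mg/kg, ip). The right carotid artery and left jugular vein were cannulated via a polyethylene tube containing a thread, filled with NS or compound dissolved in NS (vehicle NS). Blood shunted 15 min. The thread was weighed wet, then after 2 weeks in a desiccator weighed dry. n = 10, ANOVA.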

Blood [25] = test: Inhibition of 1 uM adenosine diphosphate-induced platelet aggregation in rabbit blood; assay type: functional, Oryctolagus cuniculus; procedure, shortened: as §5
Blood [26] = test: Inhibition of 10 uM adenosine diphosphate-induced platelet aggregation in rabbit blood; assay type: functional, Oryctolagus cuniculus; procedure, shortened: as §5
Rattus norvegicus [27] = test: Antithrombotic activity in Wistar rat assessed as dry thrombus weight at 20 mg/kg; assay type: functional; procedure, shortened: as §7
Rattus norvegicus [28] = test: Antithrombotic activity in Wistar rat assessed as wet thrombus weight at 20 mg/kg; assay type: functional; procedure, shortened: as §7

Activity (Oryctolagus cuniculus [1]): 216 mm2
Activity (Oryctolagus cuniculus [3]): 197 mm2
Activity (Oryctolagus cuniculus [15]): 234 mm2
Structure (SMILES): C[C@H](NC(=O)[C@@H]1CCCN1)C(=O)N[C@@H](CCCCNC(=O)COc1ccc(C2=[N+]([O-])C(C)(C)C(C)(C)N2O)cc1)C(=O)O
Time (Plasma [2]): 102.95 min
Time (Plasma [4]): 149 min
EC50 (PC-12 [5]): 99 µM
inhibition (Aorta [6]): 26.6%
Activity (Rattus norvegicus [7]): 15.38 mg
Time (Plasma [8]): 128.8 min
Activity (Rattus norvegicus [9]): 11.06 mg
inhibition (Aorta [10]): 99.1%
inhibition (Aorta [11]): 73.9%
EC50 (PC-12 [12]): 28.8 µM
Activity (Rattus norvegicus [13]): 24.2 mg
EC50 (PC-12 [14]): 89 µM

Time [20]: > 200 h
Time [21]: > 200 h
Time [22]: > 200 h
Activity (Oryctolagus cuniculus [15]): 26.6 mm2
Structure (SMILES): CC1(C)N(O)C(c2ccc(OCC(=O)O)cc2)=[N+]([O-])C1(C)C
Time (Plasma [2]): 223.11 min
inhibition (INH) (Blood [16]): 52.45%
inhibition (INH) (Blood [17]): 51.4%
dry thrombus weight (Rattus norvegicus [18]): 6.67 mg
inhibition (Aorta [6]): 25.3%
inhibition (INH) (Blood [19]): 49.33%
inhibition (Aorta [10]): 99%
inhibition (Aorta [11]): 72.4%
EC50 (PC-12 [12]): 31.6 µM
inhibition (INH) (Blood [23]): 53.8%
Activity (Rattus norvegicus [13]): 12.11 mg
EC50 (PC-12 [14]): 92.3 µM
Activity (Rattus norvegicus [24]): 38.76 mg
inhibition (INH) (Blood [25]): 50.65%
inhibition (INH) (Blood [26]): 51.98%

Structure (SMILES): CC(=O)Oc1ccccc1C(=O)O [ASPIRIN]
Activity (Rattus norvegicus [27]): 4.04 mg
Activity (Rattus norvegicus [28]): 24.16 mg
